Laboratory results published in PubChem BioAssay.
Inconclusive results are not listed.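 Rule for the calls, unless noted: active = RAM network inhibition above 8.4% in each of two replicates, 3 SD over the compound average; inconclusive = above 8.4% inhibition in only one replicate; inactive = 8.4% inhibition or less in each replicate.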

Experiments:
[1] = S. cerevisiae growth inhibition in permissive medium (OD615), pilot counter-assay for S. cerevisiae lifespan shortening project, permissive growth control (AID 705;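 active = growth inhibition above 25% in both replicates, a cutoff set 3 SD above the mean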); conditions: OD615, 24 h, at 10 µM, active compounds read high
Method in brief: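 System – S. cerevisiae with engineered DeaD lifespan system · Buffer or medium – SC raffinose/galactose permissive medium · Schedule – cells pre-grown 4 h, then 24 h compound exposure, 30 °C humidified · Technique – culture turbidity as optical density at 615 nm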

[2] = S. cerevisiae growth inhibition in restrictive medium, OD615, pilot screen, restrictive growth control, yeast lifespan reduction project (AID 706;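 active = growth inhibition above a set limit, 3 SD over mean compound inhibition, in both replicates, cut at about 43% in these data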;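 note: modified DeaD lifespan yeast strain shifted to restrictive glucose medium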); conditions: OD615, 48 h, at 10 µM, active compounds read high
Method in brief: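 Material: engineered S. cerevisiae DeaD strain / Medium: glucose-based CSMM-D restrictive medium / Compound: single dose of 10 µM compound final, 0.25% DMSO / Timing: 4 h pre-incubation, 48 h exposure at 30 °C / Technique: OD615 absorbance reading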

[3] = doxorubicin toxicity protection in MRP-1 cells – H69AR cells, CellTiter-Glo, duplicate, MRP-1 activator project, pilot screen (AID 807;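 active = viability increase at or above a cutoff of the median across tested compounds plus 3 SD, cut at about 8.5% in these data, passing the limit was not always enough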;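 note: compound pretreatment 18-22 h then 72 h combined with doxorubicin; 0% = doxorubicin alone and 100% = vehicle without doxorubicin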); conditions: H69AR viability with doxorubicin, CellTiter-Glo luminescence; at 10 µM; active compounds read high
[4] = viability of HCT116 without oncogenic beta-catenin – human colon tumor cells, pilot screen (AID 823;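 active = cell viability at or below a set limit in both duplicate runs, the limit being the all-compound median minus 4 SD, cut at about 23% in these data, passing the limit was not always enough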;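 note: 0% = wells killed by 20 µM Hyamine and 100% = untreated DMSO cell wells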); conditions: HCT116 beta-catenin knockout viability, CellTiter-Glo, 60 h; at 10 µM; active compounds read low
[5] = viability of PTEN-null HCT116 cells – cell-based, HCT116 clonal line, CellTiter-Glo, pilot screen (AID 824;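 active = viability at or below 27.92% in each of two runs, the all-compound median minus 4 SD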;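 note: 0% = 20 µM Hyamine control and 100% = vehicle cell control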); conditions: HCT116 PTEN-deleted viability, 60 h, at 10 µM, active compounds read low
[6] = RAM pathway blockade in budding yeast – dse1pr::URA3 reporter, 5-FOA selection, pilot screen (AID 869;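 active = inhibition over a set limit, the all-compound mean plus 3 SD, in both replicate runs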;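 note: 0% = DMSO wells with no growth and 100% = 10 µM 1-NA-PP1 with full growth; RAM network block rescues cells from 5-FOA so hits raise OD615 growth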); conditions: S. cerevisiae dse1pr::URA3 5-FOA growth, OD615, 2 d; at 10 µM; active compounds read high; strain carries analog-sensitive mutant Cbk1 kinase
[7] = RAM signaling pathway blockade in yeast – S. cerevisiae, Pdr1DBD-CYC8 efflux-inhibited sensitized strain, primary screen (AID 1298);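 note: 0% = DMSO untreated cells without growth and 100% = 10 µM 1-NA-PP1 full growth; higher means more yeast growth rescued from 5-FOA killing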; conditions: S. cerevisiae cbk1-as DSE1-URA3 strain, 5-FOA growth OD615, 2 d; at 50 µM; active compounds read high

CCOc1ccc(-c2cc(CCCC(=O)NCc3ccco3)no2)cc1
inactive: growth inhibition [1] -2.19% | growth inhibition [2] -4.02% | viability increase [3] -2.79% | viability [4] 86.5% | viability [5] 88% | inhibition [6] 0.22% | RAM network inhibition [7] 1.77%

O=C1C(Cl)=C(N2CCOCC2)C(=O)N1c1ccccc1Cl
inactive: growth inhibition [1] -8.11% | growth inhibition [2] -4.76% | viability increase [3] -2.16% | viability [4] 99.2% | viability [5] 103% | inhibition [6] 0.045% | RAM network inhibition [7] 4.96%

O=C(CSc1n[nH]c(-c2ccccc2)n1)c1ccccc1
inactive: growth inhibition [1] -0.485% | growth inhibition [2] 16.9% | viability increase [3] -0.56% | viability [4] 95.8% | viability [5] 95.5% | inhibition [6] 1.01% | RAM network inhibition [7] 2.45%

CC1CCC(NC(=O)Cn2cc3c(n2)CCCC3)CC1 (stereo not drawn)
inactive: growth inhibition [1] -4.87% | growth inhibition [2] -6.18% | viability increase [3] 1.57% | viability [4] 110% | viability [5] 103% | inhibition [6] -0.485% | RAM network inhibition [7] 0.23%

COc1ccc(C(=O)N2CCC(C(=O)Nc3ccc(OC)c(OC)c3)CC2)cc1
inactive: growth inhibition [1] -6.75% | growth inhibition [2] -8.78% | viability increase [3] -0.38% | viability [4] 89.7% | viability [5] 89% | inhibition [6] 1.28% | RAM network inhibition [7] 2.4%

COc1ccc(-n2ncc3c(N4CCCCC4)ncnc32)cc1
inactive: growth inhibition [1] -12.2% | growth inhibition [2] 0.385% | viability increase [3] -3.57% | viability [4] 67.8% | viability [5] 57.1% | inhibition [6] 1.78% | RAM network inhibition [7] -1.99%

CCCOc1ccc(N2CC(C(=O)Nc3ccccc3OC)CC2=O)cc1 (stereo not drawn)
inactive: growth inhibition [1] -15.6% | growth inhibition [2] -6.16% | viability increase [3] 0.54% | viability [4] 105% | viability [5] 93.7% | inhibition [6] 0.11% | RAM network inhibition [7] 2.24%

COc1ccc(N2CCN(c3cc(C)c4ccc(O)cc4n3)CC2)cc1
inactive: growth inhibition [1] 3.12% | growth inhibition [2] 10.5% | viability increase [3] -2.1% | viability [4] 75.7% | viability [5] 79.8% | inhibition [6] 0.39% | RAM network inhibition [7] 6.62%

CCCCCn1c(=O)[nH]c2cc(C(=O)NCCCN3CCC(C)CC3)ccc2c1=O
inactive: growth inhibition [1] -6.26% | growth inhibition [2] 3.06% | viability increase [3] -6.38% | viability [4] 56.6% | viability [5] 61.9% | inhibition [6] 0.015% | RAM network inhibition [7] 3.34%

O=C(NCCN1CCCCCC1)C1CCC(CNS(=O)(=O)c2cccc3cccnc23)CC1 (stereo not drawn)
inactive: growth inhibition [1] -8.39% | growth inhibition [2] -3.45% | viability increase [3] -3.58% | viability [4] 90.7% | viability [5] 93.8% | inhibition [6] 1.59% | RAM network inhibition [7] 10%

COc1cccc(C2NC(C)(C(=O)O)C3C(=O)N(C(C)C)C(=O)C23)c1O (stereo not drawn)
inactive: growth inhibition [1] 2.59% | growth inhibition [2] 1.56% | viability increase [3] -1.19% | viability [4] 91.5% | viability [5] 91.3% | inhibition [6] 1.82% | RAM network inhibition [7] 2.7%

CNc1nc(SCC(=O)OC)nc(N2CCOCC2)n1
inactive: growth inhibition [1] -11.7% | growth inhibition [2] -14.8% | viability increase [3] -1.78% | viability [4] 93.9% | viability [5] 89.3% | inhibition [6] 1.14% | RAM network inhibition [7] 3.47%

Cc1ccc(-c2ccc(CCC(=O)O)n2CC(=O)O)cc1
inactive: growth inhibition [1] -3.08% | growth inhibition [2] -11.2% | viability increase [3] -1.34% | viability [4] 98.7% | viability [5] 107% | inhibition [6] 1.36% | RAM network inhibition [7] 1.3%

COc1ccc(-n2c3c(cc(C(=O)N4CCC(C)CC4)c2=O)C(=O)CC(C)(C)C3)cc1
inactive: growth inhibition [1] -3.21% | growth inhibition [2] 7.18% | viability increase [3] -2.27% | viability [4] 111% | viability [5] 101% | inhibition [6] 1.98% | RAM network inhibition [7] 0.25%

O=C(Sc1nnc(-c2ccccc2)o1)N1c2ccccc2Sc2ccccc21
inactive: growth inhibition [1] 15.4% | growth inhibition [2] 21.9% | viability increase [3] -4.17% | viability [4] 85.1% | viability [5] 89.7% | inhibition [6] 2.49% | RAM network inhibition [7] 3.79%

Cc1ccc(F)cc1NC(=O)c1c(-c2ccccc2)noc1C
inactive: growth inhibition [1] -10.2% | growth inhibition [2] -26.1% | viability increase [3] -2.01% | viability [4] 78.8% | viability [5] 72.9% | inhibition [6] 0.015% | RAM network inhibition [7] 2.22%

CCOC(=O)c1ccc(Nc2ccc(-c3ccc(OC)c(OC)c3)nn2)cc1
inactive: growth inhibition [1] -6.25% | growth inhibition [2] -20% | viability increase [3] -5.24% | viability [4] 80.8% | viability [5] 77.2% | inhibition [6] 2.08% | RAM network inhibition [7] 3.37%

COCCNC(=O)CN1C(=O)COc2ccc(Cl)cc21
inactive: growth inhibition [1] -4.28% | growth inhibition [2] 6.35% | viability increase [3] -1.25% | viability [4] 111% | viability [5] 97.9% | inhibition [6] 1.12% | RAM network inhibition [7] 5.23%

COc1cccc(OCCn2c(C)c(/C=N/n3cnnc3)c3ccccc32)c1
inactive: growth inhibition [1] 4.55% | growth inhibition [2] 1.59% | viability increase [3] -2.88% | viability [4] 99.3% | viability [5] 87% | inhibition [6] 2.11% | RAM network inhibition [7] 7.39%

O=C(Nc1ccc(S(=O)(=O)N2CCCCCC2)cc1)c1ccc(Br)o1
inactive: growth inhibition [1] -4.67% | growth inhibition [2] 0.21% | viability increase [3] -3.03% | viability [4] 69.6% | viability [5] 59.7% | inhibition [6] 2.62% | RAM network inhibition [7] 5.05%

CCOC(=O)Cc1csc(NC(=O)COc2ccc(N(C)S(=O)(=O)c3cccs3)cc2)n1
inactive: growth inhibition [1] -7.54% | growth inhibition [2] -11.7% | viability increase [3] -1.76% | viability [4] 71% | viability [5] 80.3% | inhibition [6] 0.12% | RAM network inhibition [7] 1.7%

CC1(C)CC(=O)C=C(NC2CC(C)(C)NC(C)(C)C2)C1
inactive: growth inhibition [1] -11.6% | growth inhibition [2] -15.2% | viability increase [3] -0.93% | viability [4] 102% | viability [5] 98.8% | inhibition [6] 1.32% | RAM network inhibition [7] 3.08%

CCCCCCSc1nc2c(c(=O)[nH]c(=O)n2C)n1C
inactive: growth inhibition [1] -0.55% | growth inhibition [2] 22.7% | viability increase [3] -4.63% | viability [4] 82% | viability [5] 90.3% | inhibition [6] 0.395% | RAM network inhibition [7] 1.1%

CCOC(=O)N1CCN(C(=O)CSc2nc3c(cnn3-c3ccccc3)c(=O)[nH]2)CC1
inactive: growth inhibition [1] -2.34% | growth inhibition [2] -4.3% | viability increase [3] -4.92% | viability [4] 98.9% | viability [5] 99% | inhibition [6] 0.19% | RAM network inhibition [7] -1.2%
